The conditions of data set [1]: cited from earlier work.
For data set [2] the following is noted: statement without reference; cited from earlier work.
The conditions of data set [3]: cited from earlier work. The source holds these as a separate data set.
Data set [4] is described as follows: Population pharmacokinetic model of micafungin in ICU patients. The class given is in vivo. Conditions: human, plasma, iv, 100 mg. Summed up: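 ICU adults (n = 20; suspected or proven fungal infection) received 100 mg QD IV over ~1 h. Plasma was sampled on day 3 (±1) pre-dose and 0.5–24 h post start infusion, on day 7 (±1) in six samples to 24 h, and as daily troughs. Drug was measured by UPLC-fluorescence. The model was fitted by FOCE with interaction, with IOV on CL and V and albumin, CVVH and SOFA tested as covariates.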

For data set [5] the following is noted: cited from earlier work. This is another data set of the same source.

Like-named read-outs stand apart in the source and are kept apart here. Numbered stars: 1 amine (or outer) side, 2 acyl side, 3 side chain; on linkers, the order of the positions; unused ones are H or OH. Bridge positions count the residues as written; N and C are the ends. Square brackets hold non-standard residues; d marks the D form. Peptide text beside a SMILES is read from it. * marks the point of attachment. hTyr(3S-OH,4S-OH,3'-OSO3H) = N[C@H](C(=O)O)[C@H](O)[C@@H](O)c1ccc(O)c(OS(=O)(=O)O)c1; Orn(4R-OH,5R-OH) = O=C([C@H](C[C@@H](O)[C@@H](O)N[*:3])N[*:1])[*:2]; Pro(3S-OH,4S-Me) = C[C@H]1CN[C@H](C(=O)O)[C@H]1O; X1 = CCCCCOc1ccc(-c2cc(-c3ccc(C(=O)*)cc3)no2)cc1; Gln(3R-OH) = NC(=O)C[C@@H](O)[C@H](N)C(=O)O; Hyp = O=C(O)[C@@H]1C[C@@H](O)CN1

Regarding `CCCCCOc1ccc(-c2cc(-c3ccc(C(=O)N[C@H]4C[C@@H](O)[C@@H](O)NC(=O)[C@@H]5[C@@H](O)[C@@H](C)CN5C(=O)[C@H]([C@H](O)CC(N)=O)NC(=O)[C@H]([C@H](O)[C@@H](O)c5ccc(O)c(OS(=O)(=O)O)c5)NC(=O)[C@@H]5C[C@@H](O)CN5C(=O)[C@H]([C@@H](C)O)NC4=O)cc3)no2)cc1` [micafungin] (X1-[Orn(4R-OH,5R-OH)]T[Hyp][hTyr(3S-OH,4S-OH,3'-OSO3H)][Gln(3R-OH)][Pro(3S-OH,4S-Me)]; lactam 1-C), the tolerability result in data set [1] (doses of 8 mg/kg) is recorded as “well tolerated”. In data set [1] (therapy with 150–200 mg QD), the tolerability entry was “well tolerated”. The protein binding result in data set [2] is reported as “highly protein bound”. Moreover, in data set [3], the solubility in water result is given as “freely soluble in water”. In addition, the Vd (usually the apparent volume that relates the amount in the body to the concentration in plasma or blood) in data set [4] was 21.2 L. Besides, the metabolism result in data set [5] is reported as “only a small fraction is metabolised”. Further, in data set [5] (healthy volunteers), the CL is recorded as 0.55 L/h; the “V (V 1 and V 2 together)” value was 13.9 L.
On to Anidulafungin, for which the “V in critically ill patients compared with healthy volunteers” value in data set [5] is “equal”.
With caspofungin, the “CL and V in critically ill patients compared with healthy volunteers” value in data set [5] is reported as “identical”.

These data come from paper PMC5591795 (Clinical Pharmacokinetics, 2017).
